Reference: the array DNA melting data of Ke et al. (doi:10.1101/2024.01.08.574731)

Legend:
[1] = folding enthalpy; higher = less favourable; fluorescence melt of hairpins on a sequencing array, two-state fit; settings: sodium 0.088 M
In short: (§1)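 Bootstrapped two-state fits yielded melting temperature and folding enthalpy for library hairpins. Cy3 fluorescence, with annealed Cy3 and quencher oligos, was imaged on a sequenced MiSeq flow cell in 50 mM Na-HEPES pH 8.0, 25 mM NaCl in 2.5 °C steps up to 60 °C, and normalised to pre-quench Cy3 and to control constructs. Four replicates were combined by inverse variance, and fitted temperatures were raised by 9.35 °C to match UV melts.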

[2] = melting temperature; fluorescence melt of hairpins on a sequencing array, two-state fit, raised by 9.35 °C to match UV melts; settings: sodium 0.088 M
In short: as §1

Sequence	folding enthalpy [1]	Tm [2]
GCGGGGCGAAAGCCATGC ((..(((....)))..))	-27.7 kcal/mol	62.4 °C
GCGTAAGTACGC ((((....))))	-23.9 kcal/mol	52.9 °C
GATATCCGAAAGGAATC (((.(((....))))))	-12.9 kcal/mol	30.2 °C
GAGTACGAAAGTATCTC ((((((....))).)))	-26.8 kcal/mol	41.9 °C
GTCTTAGAAATAAGAC ((((((....))))))	-26.5 kcal/mol	43.4 °C
GCGTGGTACGC ((((...))))	-20.5 kcal/mol	56.3 °C
GACGCTGGAAACAGCGCC (.(((((....))))).)	-12.4 kcal/mol	53 °C
GATCTCCGAAGAGATC ((((((....))))))	-40.6 kcal/mol	54 °C
GTCGGGCCGAAAGGCGAC (((..(((....))))))	-14.5 kcal/mol	51 °C
GGTCTACCGAAAGGTACC (((..(((....))))))	-11 kcal/mol	29.1 °C
GTTTCGGGAAACTGAGAC ((.((.(....).)).))	-13.2 kcal/mol	35.7 °C
GCCCTGGGAAACCAAGGC (((.(((....))).)))	-30.1 kcal/mol	44.8 °C
GCGGGCGAAAGCCTCCGC ((((((....)))..)))	-25.8 kcal/mol	53.3 °C
CGAGACGGAAACGTTTCG (((.(((....))).)))	-41.5 kcal/mol	49.6 °C
GATCCCAATAGGGATC ((((((....))))))	-36.5 kcal/mol	64.8 °C
GGTGTCGGAAACGATACC (((.(((....))).)))	-52 kcal/mol	54.4 °C
GGTTGCGAAAGCATGACC ((((((....)))..)))	-15.7 kcal/mol	40.2 °C
GATCGCACAGGCGATC ((((((....))))))	-33 kcal/mol	68.1 °C
GCGTTGAAAAACGC (((((....)))))	-30.2 kcal/mol	61.2 °C
GCGCCCGAAAGGGTACGC ((((((....)))..)))	-27.4 kcal/mol	55.1 °C
GAATTCGAAAGAATTC ((((((....))))))	-44.9 kcal/mol	54.4 °C
GGGAACGAAAGTTCTCCC ((((((....)))..)))	-14.7 kcal/mol	45 °C
GGGTGACGAAAGTCTCCC (((.(((....))).)))	-36.2 kcal/mol	60.3 °C

Sequence	folding enthalpy [1]	Tm [2]
GCTTCGCGAAAGCTGAGC (((..((....))..)))	-14.5 kcal/mol	45.5 °C
GCGCTCCCGAAAGGGCGC (((..(((....))))))	-35 kcal/mol	62.2 °C
GATCTCTGAAGAGATC ((((((....))))))	-35.2 kcal/mol	54.2 °C
CGCGGAAAAACAACCGCG ((..............))	-26.4 kcal/mol	49.8 °C
GCACCCGGAAACGAGCGC ((.(.((....)).).))	-29.2 kcal/mol	34.7 °C
GTAGACCGAAAGGTATAC (((.(((....))).)))	-36 kcal/mol	51.7 °C
GATCACCTCCGTGATC ((((((....))))))	-32.5 kcal/mol	55 °C
GGTTACGGAAACGTAACC (((((((....)))))))	-43 kcal/mol	65.4 °C
GACCCTGAAAAGGGTC ((((((....))))))	-33.7 kcal/mol	67.5 °C
GATCACTGATGTGATC ((((((....))))))	-34.5 kcal/mol	55.9 °C
GATCGACCGATCGATC ((((((....))))))	-25.4 kcal/mol	51.6 °C
GGATATCGAAAGATTTCC (((.(((....))).)))	-30.9 kcal/mol	41.5 °C
GCTTCGGGAAACTGGAGC (((.(.(....).).)))	-32.7 kcal/mol	39.1 °C
GAGCAGCCGAAAGGCCTC (((..(((....))))))	-10.8 kcal/mol	31.7 °C
GCTCCGCGAAAGCGACGC ((..(((....)))..))	-18.4 kcal/mol	42.6 °C
GTACCTGGAAACAGGTAC (((((((....)))))))	-41.8 kcal/mol	61.9 °C
GCACTGCGAAAGCCGTGC ((((.((....)).))))	-37.2 kcal/mol	63.3 °C
GCGCTAGCGAAAGCTCGC (((..(((....))))))	-10.7 kcal/mol	45.4 °C
GTTGCTGGAAACAGTGAC ((..(((....)))..))	-28.4 kcal/mol	39.2 °C
GACCACGGAAACATGGCC (.(((.(....).))).)	-9.89 kcal/mol	24.4 °C
GAGTACGAAAGTACCTC ((((((....))).)))	-14.5 kcal/mol	47 °C
GATCGATTCGTCGATC ((((((....))))))	-41.5 kcal/mol	55.1 °C
CGTTCGGAAACGAAACG ((((((....))).)))	-27.8 kcal/mol	45.8 °C

Sequence	folding enthalpy [1]	Tm [2]
GTACACGAAAGTGTTAC ((((((....))).)))	-12.9 kcal/mol	42.5 °C
GGTTAGTCGAAAGACACC (((..(((....))))))	-17.2 kcal/mol	35.5 °C
GCGACGGGAAACCATCGC ((((.((....)).))))	-45.5 kcal/mol	51.4 °C
GACAATGGAAACATTGCC (.(((((....))))).)	-18.6 kcal/mol	38.2 °C
GTGTTAGGAAACTAGCAC (((.(((....))).)))	-31.2 kcal/mol	42.9 °C
GTCGACGGAAACGTCAAC ((.((((....)))).))	-15.6 kcal/mol	43.5 °C
GCCCGGCGAAAGCCACGC ((..(((....)))..))	-8.86 kcal/mol	35.9 °C
GATCATTATTATGATC ((((((....))))))	-32.2 kcal/mol	47.5 °C
GTATTCCCGAAAGGGTAC (((..(((....))))))	-8.03 kcal/mol	32.9 °C
GTTAGCACGAAAGTGAAC (((..(((....))))))	-11.6 kcal/mol	27 °C
GAATACACGAAAGTGTTC (((..(((....))))))	-13.4 kcal/mol	27.3 °C
GGTCCCGAAAGGGCACC ((((((....))).)))	-16.6 kcal/mol	53.5 °C
GATCAGAAACTGATC ((((((...))))))	-36.4 kcal/mol	47.5 °C
GACTTCCCGAAAGGGGTC (((..(((....))))))	-10.5 kcal/mol	34 °C
GCAGTTGGAAACGATTGC (((.(.(....).).)))	-20.5 kcal/mol	36.1 °C
GATCATGGAAACACGATC ((((.((....)).))))	-22.9 kcal/mol	33.8 °C
GCGCAGCGAAAGCGACGC (((..((....))..)))	-15.8 kcal/mol	57.6 °C
GCGAGGCGAAAGCTTTGC ((.(.((....)).).))	-20.3 kcal/mol	51.5 °C
GAGCAAGGAAACTTGCCC (.(((((....))))).)	-11 kcal/mol	41 °C
GGGTAGGGAAACCTACTC (.(((((....))))).)	-18.7 kcal/mol	44.6 °C
GCGAGACCGAAAGGTCGC (((..(((....))))))	-10.3 kcal/mol	59.1 °C
GCGCAGCGAAAGCTTAGC ((..(((....)))..))	-9.17 kcal/mol	40.5 °C
GATCGGGGGCCCGATC ((((((....))))))	-40.1 kcal/mol	59.7 °C

Sequence	folding enthalpy [1]	Tm [2]
GCGATCCGAAAGGAACGC (((.(((....))).)))	-40 kcal/mol	66.8 °C
GTCTTAGGAAACCAAGAC (((((.(....).)))))	-30.9 kcal/mol	34.4 °C
GATCCCAGGCGGGATC ((((((....))))))	-34 kcal/mol	61.1 °C
GGATTCGAAAGAAATCC ((((((....))).)))	-24.1 kcal/mol	44 °C
GTCTAAGGAAACTTGGAC (((.(((....))).)))	-21.9 kcal/mol	40.2 °C
GACTGTGGAAACATAGTC ((((.((....)).))))	-28.5 kcal/mol	45.2 °C
GATCCGCGTACGGATC ((((((....))))))	-35.3 kcal/mol	60.4 °C
GATCTGCGGCCAGATC ((((((....))))))	-27.4 kcal/mol	48.6 °C
GATCGATCGATCGATC ((((((....))))))	-57.6 kcal/mol	57.1 °C
GATCTCCCCCGAGATC ((((((....))))))	-36 kcal/mol	51.5 °C
GATCAGGGAGCTGATC ((((((....))))))	-35.2 kcal/mol	52.4 °C
GATCAGAAGGCTGATC ((((((....))))))	-29.4 kcal/mol	45.8 °C
GTCTCCGAAAGGAAAGAC ((((((....)))..)))	-23.1 kcal/mol	42.4 °C
GTTGACGAAAGTCGCAAC ((((((....)))..)))	-13.3 kcal/mol	31 °C
GCGGACGAAAGTCAACGC ((((((....)))..)))	-42 kcal/mol	54.3 °C
ACTAGGAAACTAGT (((((....)))))	-13.9 kcal/mol	37.9 °C
GGTATCGAAAGATGAACC ((((((....)))..)))	-15.4 kcal/mol	27.9 °C
GTCGCCCCGAAAGGGGAC (((..(((....))))))	-9.73 kcal/mol	40.1 °C
GGAAAGACGAAAGTCTCC (((..(((....))))))	-14.5 kcal/mol	36.4 °C
GATCACCCAAGTGATC ((((((....))))))	-46.8 kcal/mol	55.7 °C
GTCCTGGGAAACCAAGAC (((.(((....))).)))	-22.4 kcal/mol	34.5 °C
GCTCGGCGAAAGCCCAGC (((.(((....))).)))	-42.5 kcal/mol	44.2 °C
GATCGCGAAAGCGATATC ((((((....)))..)))	-11.8 kcal/mol	59.2 °C
